Bioassay records: PubChem, PCMD
Most compounds without a hit are left out; they make up all but 1% or so of the library.
Yeast eIF2B = GCN4-lacZ reporter reduction in eIF2B-epsilon mutant yeast, primary screen, S. cerevisiae, eIF2B-epsilon R284H, Beta-Glo luminescence | 27,000 tested, 0.91% active | AID 688, 2007 | inhibition, % at 25 µM (by protocol);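 active = mutant luminescence inhibited past about 50% while wild type luminescence and mutant growth stay under set limits, limit read from the data; inconclusive = mutant versus wild type luminescence inhibition gap past a set limit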
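System: Yeast eIF2B-epsilon R284H mutant carrying GCN4–beta-galactosidase fusion | Read-out basis: Percent inhibition, luminescence and growth | Compound: 25 µM single dose | Times: 16 h at 30 °C exposure | Measured by: Luminescence and A595 | Buffer or medium: YPD medium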
Yeast tox = yeast growth toxicity, wild-type and mutant, primary screen, cytotoxicity control for eIF2B function restoration project, wild-type and eIF2Bepsilon R284H mutant, A595. S. cerevisiae wild-type growth, A595 turbidity, 16 h. growth inhibition, % at 25 µM (by protocol). 30,000 tested, 0.3% active. AID 685, 2007;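 active = mutant and wild-type yeast strains alike exhibit over 30% growth inhibition; inconclusive = a strain exceeds 50% while the second remains under 30%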;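 note: 0% = untreated cell controls and 100% = YPD media blanks without cells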
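System – wild-type and eIF2Bepsilon-R284H mutant S. cerevisiae, screened separately · Measured by – absorbance at 595 nm (turbidity) · Timing – 16 h compound exposure during growth at 30 °C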
An asterisk follows results filed as active; ? = inconclusive; / = no result shown; ! = repeats disagree.

SMILES	Yeast eIF2B	Yeast tox
Cc1ccc(S(=O)(=O)N[C@H](C(=O)N2CCC(C(=O)N3CCC[C@H]3C(=O)O)CC2)C(C)C)cc1	29	2
CCn1cc(C(=O)Nc2nnc(C)s2)c(=O)c2cc(F)c(N3CCN(C(=O)c4ccco4)CC3)cc21	-16	-38
O=c1[nH]c(NC2CCCCC2)nnc1Cc1ccccc1	11	16
C=CCn1c(N)cc(=O)nc1SCC(=O)Nc1ccccc1	58*	-11
O=C1CNC(=O)N1Cc1ccc(Br)cc1	51*	-9
Cc1cc(O)ccc1Nc1nc2ccccc2nc1Nc1ccc(O)cc1C	-53	2
Cc1nn2c(C)c(C(=O)Nc3ccccc3)cnc2c1C#N	-10	?
Cc1ccccc1-n1nc2c(c1NC(=O)c1c(-c3ccccc3Cl)noc1C)CSC2	17	11
N/C(Cc1ccc([N+](=O)[O-])cc1)=N\OC(=O)c1ccc2ccccc2c1	29	64*
CC(C)NC(=O)CSc1nc2ccccc2c(=O)n1CCCOC(C)C	-5	8
COc1ccccc1NC(=S)NNC(=O)c1ccccc1	58*	-8
CCCCNS(=O)(=O)c1cccc(S(=O)(=O)N2CCCC2)c1	53*	-9
O=C(Nc1ccc(N2CCOCC2)cc1)c1ccncc1	-13	/
COc1ccc(C2=CC(c3sccc3C)n3nnnc3N2)cc1 (centres undefined)	56*	14
CN(Cc1ccccc1)C1CC(=O)N(c2ccc(C(=O)O)cc2)C1=O (centres undefined)	-7	-1
c1ccc2c(N3CCCC3)nc(-c3ccncc3)nc2c1	-4	/
COc1ccccc1NC(=O)c1cc2ccccc2o/c1=N\O	64*	9
c1ccc(Oc2nc(Oc3ccccc3)nc(N3CCOCC3)n2)cc1	27	2
CCCCNC(=O)OC1CCS(=O)(=O)C1 (centres undefined)	55*	-15
CC(=O)Oc1ccc(NC(=O)Cc2ccccc2)cc1	58*	14
CCn1c(NCc2cccc(OC)c2OC)nc2ccccc21	18	5
COC(=O)c1ccc(N(C(=O)CNC(=O)c2ccco2)C(C(=O)NC2CCCC2)c2ccco2)cc1 (centres undefined)	-34	19
CC(C)OC(=O)CCc1nc2ccccc2[nH]c1=O	61*	2
COc1ccc(/C(N)=N/OC(=O)c2cccc([N+](=O)[O-])c2)cc1	16	0
COc1ccc(C(=O)COC(=O)c2ccc(OC)c(OC)c2)cc1OC	30	-17
SMILES	Yeast eIF2B	Yeast tox
CCN(CC)CCNC(=O)Cn1nc(-c2ccccc2)c2ccccc2c1=O	24	-22
CCCn1c(=O)n(C)c(=O)c2c(SCC(=O)NCc3ccco3)nc(C3CC3)nc21	21	3
C=CCOC(=O)C1=C(C)Nc2nc3ccccc3n2C1c1ccncc1 (centres undefined)	63*	-18
C=CCN(C(=O)CCC(=O)O)C1CC(=O)N(c2ccc(OC)cc2)C1=O (centres undefined)	50*	/
CC1Cc2ccccc2N1C(=O)c1cc2c(=O)n3ccccc3nc2n1C (centres undefined)	-5	-2
CCOC(=O)CCSc1nnc(-c2cccnc2)n1-c1ccccc1OC	15	-1
CCOC(=O)/C(=N/Nc1ccc(Cl)cc1)S(=O)(=O)c1ccccc1	10	20
Cc1cccc(N(CC(=O)N2CCCC2)S(=O)(=O)c2ccccc2)c1	20	11
Fc1ccc(SCCc2ccncc2)cc1	/	59*!
COc1ccc2nc(NC(=O)C3CCCN3S(=O)(=O)c3ccc(C)cc3)sc2c1 (centres undefined)	17	25
CCCCSc1nc(C)c(CC(=O)OC)c(=O)[nH]1	-4	43
CN1CCN(C(=O)CN(c2cc(C(F)(F)F)ccc2Cl)S(C)(=O)=O)CC1	13	13
CC(CN1CCCCC1)OC(=O)C(C)(c1ccccc1)c1ccccc1 (centres undefined)	16	-5
O=C(COC(=O)CCc1ccc(S(=O)(=O)N2CCOCC2)cc1)Nc1ccc(Cl)cn1	17	10
CC(C)NC(=O)C(=O)NC1CCCCCC1	22	34
COCCNC(=O)C(OC(=O)CC1Sc2ccccc2NC1=O)c1ccccc1 (centres undefined)	-3	-6
O=S1(=O)C=C(Sc2nnc(-c3ccccc3)o2)c2ccccc21	82	76*
Cc1cc(-c2nnc(-c3ccccc3)c(-c3ccccc3)n2)c(C)o1	12	-29
CN1C(=O)NC(c2ccccc2)C2=C1CN(c1cccc(C(F)(F)F)c1)C2=O (centres undefined)	52*	1
CCOC(=O)CN(C(=O)Cn1nnc(-c2ccc(OC)cc2)n1)C(C(=O)NC1CCCC1)c1ccc(F)cc1 (centres undefined)	17	16
